target: T1, TcFPPS (Trypanosoma cruzi, UniProt Q95WL3); experiment: isothermal titration calorimetry, two-sequential-site fit; assay type: binding
T1 sequence (Q95WL3 1-362): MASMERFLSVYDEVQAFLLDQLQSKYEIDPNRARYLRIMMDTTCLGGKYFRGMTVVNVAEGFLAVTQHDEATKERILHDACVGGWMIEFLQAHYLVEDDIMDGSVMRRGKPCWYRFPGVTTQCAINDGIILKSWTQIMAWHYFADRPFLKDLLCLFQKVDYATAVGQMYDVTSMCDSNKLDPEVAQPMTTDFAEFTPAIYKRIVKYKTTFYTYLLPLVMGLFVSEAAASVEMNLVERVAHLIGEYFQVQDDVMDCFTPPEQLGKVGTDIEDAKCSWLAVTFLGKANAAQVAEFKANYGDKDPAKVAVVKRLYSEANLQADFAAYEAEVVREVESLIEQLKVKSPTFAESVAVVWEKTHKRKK
Procedure, shortened: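 TcFPPS carried an N-terminal His-tag, was expressed in E. coli BL21(DE3), and was purified by Ni-affinity and gel filtration. Protein at 22.5 μM was dialyzed into 20 mM HEPES pH 7.5, 1 M NaCl, 2 mM MgCl2, 2 mM TCEP. Test compound at 250 μM in the same buffer was injected (10 μL) every 300 s at 26°C. Dilution heats were subtracted and the first injection excluded. Isotherms were fitted to a two-sequential-site model.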

SMILES	Kd
O=P(O)(O)C(O)(Cn1ccnc1)P(=O)(O)O [91B, zoledronate]	28.6 nM
O=P(O)(O)C(O)(Cc1cnc2ccccn12)P(=O)(O)O [261A, minodronate]	10.9 nM
O=P(O)(O)C(O)(Cc1cccnc1)P(=O)(O)O [Ris, risedronate]	66.7 nM

Reference: article PMC3018326 (Proteins, 2010)
